ChEMBL document CHEMBL3352721, “Identification, optimization, and pharmacology of acylurea GHS-R1a inverse agonists” (J Med Chem, 2014)
Converted amounts (≈) assume the structure as drawn. Each block holds one compound with its values, some of them ahead of it. The source made the active and inactive calls. The calls are words filed in the database; no cut-off is given here.

Tests used:
MDR1 [1] = test: Efflux ratio in MDCK cells expressing MDR1 at 10 uM; format: ADME, cell-based, Canis lupus familiaris; conditions: dog
Outline: (§1)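 MDCK-MDR1 monolayers incubated with compound at 10 µM; permeability measured in both A→B and B→A directions, giving Papp A-B (x10^6 cm/s) and the efflux ratio.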

[2] = target: Growth hormone secretagogue receptor type 1 (Homo sapiens, UniProt Q92847); test: Displacement of [125I]human ghrelin from human GHS-R1a expressed in HEK cell membranes after 60 mins by gamma counting method; parameters: species or system HEK293
[3] = Ratio of free drug level in homogenized brain to plasma in CD1 mouse measured 6 hrs after oral dosing by LC-MS/MS method; format: ADME
Outline: (§2)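 CD-1 mice dosed PO in 1% Pluronic F127. Drug was measured in homogenized brain and in plasma 6 h after dosing and expressed as a brain:plasma ratio. The free ratio used free fraction measured in mouse plasma and rat brain (brain slice or brain homogenate).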

[4] = Ratio of drug level in homogenized brain to plasma in CD1 mouse at 0.9 mg/kg, po measured after 6 hrs by LC-MS/MS method; format: ADME, organism-based; parameters: dose 0.9 mg/kg, route oral; conditions: read-out: BPR; outline: as §2
[5] = Lipophilicity, logD of the compound; format: physicochemical; conditions: octanol/water
[6] = Cmax in CD1 mouse at 2 mg/kg, po by LC-MS/MS method; format: ADME, organism-based; parameters: dose 2 mg/kg, route oral; conditions: in vivo
Outline: (§3)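 Oral gavage in male HW rats, beagle dogs or CD-1 mice, vehicle Pluronic F127 in water. EDTA plasma was collected over 24 h and quantified by LC/MS/MS after acetonitrile precipitation. Cmax and bioavailability were obtained by non-compartmental analysis against IV data.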

MDR1 [7] = test: Apparent permeability in MDCK cells expressing MDR1 at 10 uM assessed as apical to basolateral side transport; format: ADME, cell-based, Canis lupus familiaris; conditions: dog; outline: as §1
[8] = Ratio of drug level in homogenized brain to plasma in CD1 mouse at 2.7 mg/kg, po measured after 6 hrs by LC-MS/MS method; format: ADME, organism-based; parameters: dose 2.7 mg/kg, route oral; conditions: read-out: BPR
Outline: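 Brain homogenate and plasma drug levels were taken 6 h after oral dosing, and their ratio was reported. Plasma was assayed by LC/MS/MS after acetonitrile protein precipitation.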

[9] = Cmax in Han-Wistar rat at 2 mg/kg, po by LC-MS/MS method; format: ADME, organism-based; parameters: dose 2 mg/kg, route oral; conditions: in vivo; outline: as §3
[10] = Ratio of free drug level in homogenized brain to plasma in Han-Wistar rat measured 1 hr after iv bolus then iv infusion by LC-MS/MS method; format: ADME, organism-based; conditions: read-out: BPR
Outline: (§4)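 Brain:plasma ratio in homogenized brain 1 h after IV bolus followed by IV infusion. The free ratio used free fractions measured in plasma and brain (brain slice method or brain homogenate).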

[11] = Ratio of drug level in homogenized brain to plasma in Han-Wistar rat measured 1 hr after iv bolus then iv infusion by LC-MS/MS method; format: ADME, organism-based; conditions: read-out: BPR; outline: as §4
[12] = Volume of distribution at steady state in beagle dog at 1 mg/kg, iv; format: ADME, organism-based, Canis lupus familiaris; parameters: dose 1 mg/kg, route intravenous; conditions: in vivo, read-out: Vdss
Outline: (§5)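 Male HW rats, beagle dogs or CD-1 mice received an IV bolus in 5% DMSO/95% hydroxypropyl-β-cyclodextrin (30% w/v). EDTA plasma was sampled over 24 h and assayed by LC/MS/MS after acetonitrile protein precipitation. CL and Vss were obtained by non-compartmental analysis.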

[13] = Unbound fraction in beagle dog plasma; format: ADME, cell-free, Canis lupus familiaris
[14] = Cmax in beagle dog at 1 mg/kg, po; format: ADME, organism-based, Canis lupus familiaris; parameters: dose 1 mg/kg, route oral; conditions: in vivo; outline: as §3
[15] = Oral bioavailability in beagle dog at 1 mg/kg; format: ADME, organism-based, Canis lupus familiaris; conditions: in vivo; outline: as §3
Mus musculus [16] = test: Increase in food intake in po dosed C57Bl6j mouse free feeding model measured over 24 hrs period; format: functional
Outline: (§6)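 Male mice (C57Bl6j, GHSr1-/- or wild-type littermates) were acclimatized 3 weeks to reversed light-dark, then individually housed 7 days and grouped (n=10-12) by baseline intake and body weight. Suspensions in 1% Pluronic F127 or vehicle were gavaged at 10 mL/kg about 1 h before dark onset. Pre-weighed food was reweighed at 2, 4, 6 and 24 h.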

[17] = Unbound fraction in CD1 mouse plasma; format: ADME, cell-free
[18] = Cmax in CD1 mouse at 5 mg/kg, po; format: ADME, organism-based; parameters: dose 5 mg/kg, route oral; conditions: in vivo; outline: as §3
[19] = Volume of distribution at steady state in CD1 mouse at 2 mg/kg, iv; format: ADME, organism-based; parameters: dose 2 mg/kg, route intravenous; conditions: in vivo, read-out: Vdss; outline: as §5
[20] = Displacement of [125I]human ghrelin from mouse GHS-R1a expressed in HEK cell membranes after 60 mins by gamma counting method; conditions: hek293
Outline: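 HEK cell membranes stably overexpressing mouse or rat GHS-R1a (4 µg/well) incubated 60 min at rt with 20 pM [125I]human ghrelin and competing compound. Buffer: 50 mM Tris-HCl, 5 mM MgCl2, 0.01% BSA, pH 7.4, plus 10 µM methyl arachidonyl fluorophosphonate. Stopped by filtration over PEI-soaked GF/C filters with ice-cold washes, then gamma counting. IC50 is the mean of ≥2 independent determinations.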

[21] = Cmax in Han-Wistar rat at 2 mg/kg, po; format: ADME, organism-based; parameters: dose 2 mg/kg, route oral; conditions: in vivo; outline: as §3
Mus musculus [22] = test: Increase in food intake in po dosed C57Bl6j mouse free feeding model measured in 2 hrs intervals; format: functional, organism-based; outline: as §6
[23] = Ratio of plasma concentration in C57Bl6j mouse free feeding model at 30 mg/kg, po after 1 hr to IC50 for mouse GHS-R1a expressed in HEK cell membranes; format: ADME, organism-based, HEK293; parameters: dose 30 mg/kg, route oral; conditions: in vivo
Outline: (§7)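 Male mice were kept on a reversed light cycle and given a 1% Pluronic F127 suspension orally (10 mL/kg) about 1 h before dark. Plasma exposure was corrected for mouse plasma protein binding and divided by mouse GHS-R1a binding IC50. Binding was 20 pM [125I]ghrelin displacement on HEK membranes, 60 min rt, pH 7.4, read by gamma counting.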

[24] = Volume of distribution at steady state in Han-Wistar rat at 2 mg/kg, iv; format: ADME, organism-based; parameters: dose 2 mg/kg, route intravenous; conditions: in vivo, read-out: Vdss; outline: as §5
[25] = Ratio of plasma concentration in C57Bl6j mouse free feeding model at 30 mg/kg, po after 2 hrs to IC50 for mouse GHS-R1a expressed in HEK cell membranes; format: ADME, organism-based, HEK293; parameters: dose 30 mg/kg, route oral; conditions: in vivo; outline: as §7
[26] = Clearance in CD1 mouse at 2 mg/kg, iv; format: ADME, organism-based; parameters: dose 2 mg/kg, route intravenous; conditions: in vivo; outline: as §5
[27] = target: Growth hormone secretagogue receptor type 1 (Rattus norvegicus) (UniProt O08725); test: Displacement of [125I]human ghrelin from rat GHS-R1a expressed in HEK cell membranes after 60 mins by gamma counting method; conditions: hek293
[28] = Oral bioavailability in Han-Wistar rat at 2 mg/kg; format: ADME, organism-based; conditions: Han-Wistar, in vivo; outline: as §3
[29] = Aqueous solubility at pH 7.4 under thermodynamic conditions; format: physicochemical; conditions: buffer, read-out: Therm_solubility
Outline: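 Thermodynamic solubility measured from solid samples in aqueous medium at pH 7.4.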

[30] = Clearance in beagle dog at 1 mg/kg, iv; format: ADME, organism-based, Canis lupus familiaris; parameters: dose 1 mg/kg, route intravenous; conditions: in vivo; outline: as §5
[31] = Oral bioavailability in CD1 mouse at 5 mg/kg; format: ADME, organism-based; conditions: in vivo; outline: as §3
[32] = Clearance in Han-Wistar rat at 2 mg/kg, iv; format: ADME, organism-based; parameters: dose 2 mg/kg, route intravenous; conditions: in vivo; outline: as §5
[33] = Ratio of plasma concentration in C57Bl6j mouse free feeding model at 30 mg/kg, po after 6 hrs to IC50 for mouse GHS-R1a expressed in HEK cell membranes; format: ADME, organism-based, HEK293; parameters: dose 30 mg/kg, route oral; conditions: in vivo; outline: as §7
[34] = Unbound fraction in Han-Wistar rat plasma; format: ADME, cell-free

Growth hormone secretagogue receptor type 1, sequence (Q92847 whole entry): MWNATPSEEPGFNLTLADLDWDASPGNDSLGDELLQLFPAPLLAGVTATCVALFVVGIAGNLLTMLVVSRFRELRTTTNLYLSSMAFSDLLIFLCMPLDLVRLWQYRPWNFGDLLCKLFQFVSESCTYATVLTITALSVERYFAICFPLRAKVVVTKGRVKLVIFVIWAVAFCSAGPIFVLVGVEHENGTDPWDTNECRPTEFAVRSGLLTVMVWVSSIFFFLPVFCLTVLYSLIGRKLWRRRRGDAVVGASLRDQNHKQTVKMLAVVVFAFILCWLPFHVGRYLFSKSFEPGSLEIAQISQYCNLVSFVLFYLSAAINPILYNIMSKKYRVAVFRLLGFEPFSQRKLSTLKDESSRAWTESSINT
Growth hormone secretagogue receptor type 1 (Rattus norvegicus), sequence (O08725 whole entry, looked up): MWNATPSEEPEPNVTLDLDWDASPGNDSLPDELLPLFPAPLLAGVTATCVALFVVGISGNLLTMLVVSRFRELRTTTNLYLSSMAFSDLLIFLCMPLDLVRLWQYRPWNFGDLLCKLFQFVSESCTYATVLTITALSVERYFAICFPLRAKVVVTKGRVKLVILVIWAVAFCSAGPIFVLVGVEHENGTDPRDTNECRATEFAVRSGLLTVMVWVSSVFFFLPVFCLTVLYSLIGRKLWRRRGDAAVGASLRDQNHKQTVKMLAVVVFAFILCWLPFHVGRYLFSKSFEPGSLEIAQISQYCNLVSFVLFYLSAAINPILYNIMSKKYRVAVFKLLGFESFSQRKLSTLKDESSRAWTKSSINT

efflux ratio at 10 µM (MDR1 [1]): 0.47 | IC50 [2]: 0.4 nM | Kp uu at 6 h [3]: 0.38 | Kp at 6 h [4]: 0.072 | logD [5]: 3 | Cmax [6]: 840 nM | Papp A→B at 10 µM (MDR1 [7]): 3 ×10⁻⁶ cm/s
SMILES: CN1CCC(S(=O)(=O)c2ccc3nc(NC(=O)NC(=O)c4cc(N5CCCC5)c(C#N)cc4Cl)sc3c2)CC1

efflux ratio at 10 µM (MDR1 [1]): 1.2 | IC50 [2]: 7.2 nM | Kp uu at 6 h [3]: 0.072 | logD [5]: 2.8 | Cmax [6]: 3000 nM | Kp at 6 h [8]: 0.15 | Papp A→B at 10 µM (MDR1 [7]): 5.1 ×10⁻⁶ cm/s
SMILES: CN1CCC(S(=O)(=O)c2ccc3nc(NC(=O)NC(=O)c4cc5c(cc4Cl)CCN5C)sc3c2)CC1

efflux ratio at 10 µM (MDR1 [1]): 9.1 | Cmax [9]: 1400 nM | IC50 [2]: 0.33 nM | Kp uu at 1 h [10]: 1.2 | logD [5]: 2.9 | Kp at 1 h [11]: 0.18 | Papp A→B at 10 µM (MDR1 [7]): 2 ×10⁻⁶ cm/s
SMILES: CN1CCN(CCCS(=O)(=O)c2ccc3nc(NC(=O)NC(=O)c4cc(C5CC5)ccc4Cl)sc3c2)CC1

efflux ratio at 10 µM (MDR1 [1]): 4.2 | Vd [12]: 4 L/kg | fraction unbound [13]: 0.096 | Cmax [14]: 200 nM | bioavailability [15]: 51% | fraction unbound [17]: 0.13 | Cmax [18]: 710 nM | IC50 [2]: 1.3 nM | Vd [19]: 4.5 L/kg | IC50 [20]: 4.9 nM | Cmax [21]: 340 nM | Ratio [23]: 310 | Vd [24]: 4.9 L/kg | logD [5]: 1.8 | Ratio [25]: 220 | clearance [26]: 35 mL/min/kg | IC50 [27]: 3.6 nM | bioavailability [28]: 125% | solubility thermodynamic [29]: 280 µM (≈ 150 µg/mL) | clearance [30]: 8.1 mL/min/kg | bioavailability [31]: 40% | clearance [32]: 24 mL/min/kg | Ratio [33]: 20 | fraction unbound [34]: 0.08 | Papp A→B at 10 µM (MDR1 [7]): 7.1 ×10⁻⁶ cm/s
SMILES: CN1CCN(CCCS(=O)(=O)c2ccc3nc(NC(=O)NC(=O)c4ccccc4Cl)sc3c2)CC1
Activity (Mus musculus [16]): 19% | Activity (Mus musculus [22]): Active
